Assay results pooled from the literature.
Compare with care: the assays were run in different laboratories.
Read-out: metabolic stability
Host: human
Matrix: liver microsomes

| SMILES | concentration | pH | microsomal CLint |
| --- | --- | --- | --- |
| COCC(=O)N1CCC[C@H](C(=O)NCc2nc(-c3ccc(C#N)cc3)cs2)C1 | 0.5 µM |  | 10 µL/min/mg |
| CC1(C)NC(=O)N(c2ccc(F)c(Br)c2)C1=O |  |  | < 7 µL/min/mg |
| Cc1[nH]c(C)c(S(=O)(=O)Nc2ccc(C(F)(F)F)c(Cl)c2)c1C(=O)N(C)C |  |  | 79 µL/min/mg |
| COCC(=O)N1CCC[C@H](C(=O)NCc2nc(-c3ccc(C(F)(F)F)cc3)cs2)C1 | 0.5 µM |  | 37 µL/min/mg |
| CCN(CC)CCNC(=O)c1c(C)[nH]c(/C=C2\C(=O)Nc3ccc(F)cc32)c1C | 1 µM | pH 7.4 | 25.6 µL/min/mg |
| CNC(C)(C)COCC(=O)N1CCC[C@H](C(=O)NCc2nc(-c3ccc(C(F)(F)F)cc3)cs2)C1 | 0.5 µM |  | 12 µL/min/mg |
| CCOc1ccc(Nc2c3c(nc4ccccc24)CCC3)cc1 | 0.5 µM |  | 37 µL/min/mg |
| CC1(C)NC(=O)N(c2cccc(C(F)(F)F)n2)C1=O |  |  | < 7 µL/min/mg |
| O=C1c2ccccc2C(=O)N1CCCN1CCN(C(c2ccc(F)cc2)c2ccc(F)cc2)CC1 | 100 ng/mL |  | 39 µL/min/mg |
| CCONC(=O)N1CCC[C@H](C(=O)NCc2nc(-c3ccc(C#N)cc3)cs2)C1 | 0.5 µM |  | 9 µL/min/mg |
| O=c1c2c([nH]c3cc(Nc4ccc(OC(F)(F)F)cc4)ccc13)CCCC2 | 1 µM | pH 7.4 | 67 µL/min/mg |
| Cc1ccc(Oc2ccc(NC(=O)CN(C)c3ccccc3N3CCCC3=O)cc2)cc1 |  |  | 383 µL/min/mg |
| O=c1c2c([nH]c3ccc(Oc4ccc(OC(F)(F)F)cc4)cc13)CCCC2 | 1 µM | pH 7.4 | 55.3 µL/min/mg |
| Cc1ccc(Oc2ccc(NC(=O)CNc3ccccc3-n3cncn3)cc2)cc1 |  |  | 98 µL/min/mg |
| O=c1c2c([nH]c3cc(Oc4ccc(OC(F)(F)F)cc4)ccc13)CCCC2 | 1 µM | pH 7.4 | 51.8 µL/min/mg |
| CC1(C)CCC(C(=O)NCc2nc(-c3ccc(C#N)cc3)cs2)CN1C(=O)COCCF (racemic) | 0.5 µM |  | 219 µL/min/mg |
| CCN(CC)CCCOc1ccc2c(=O)c3c([nH]c2c1)CCCC3 | 1 µM | pH 7.4 | 5.53 µL/min/mg |
| CCONC(=O)N1CCC[C@H](C(=O)N[C@H](C)c2nc(-c3ccc(C#N)cc3)cs2)C1 | 0.5 µM |  | 17 µL/min/mg |
| O=c1c2c([nH]c3cc(Oc4cccc(OC(F)(F)F)c4)ccc13)CCCC2 | 1 µM | pH 7.4 | 1.66 µL/min/mg |
| Cc1ccc(Nc2cnnc3ccc(-c4ccc(N5CCN(C)CC5)cc4)cc23)cn1 |  |  | 36 µL/min/mg |
| O=c1c2ccc(OCc3cccc(OC(F)(F)F)c3)cc2[nH]c2cc(Cl)cc(F)c12 | 1 µM | pH 7.4 | 16.1 µL/min/mg |
| Cc1cc2c(C(=O)O)cccc2n1-c1nc2c(c(NCc3ccccc3)n1)CCCN2 | 1 µM | pH 7.4 | 9.07 µL/min/mg |
